Test results published in ChEMBL document CHEMBL4190306, “Synthesis and structure-activity relationship study of novel 3-heteroarylcoumarins based on pyridazine scaffold as selective MAO-B inhibitors” (Eur J Med Chem, 2017).

Assays:
[1] = system: SH-SY5Y; assay: Cytotoxicity against human SH-SY5Y cells at 10 uM after 24 hrs by MTT assay; format: cell-based
Outline: (§1)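 SH-SY5Y neuroblastoma cells were seeded at 1.10⁶/mL and incubated overnight. Compounds in DMSO (1%) were added, with 1% DMSO-treated cells as negative control, for 24 h. MTT solution (5 mg/ml in PBS, 10%) was then added for 2 h at 37 °C, and the crystals were dissolved in DMSO. A540 was read, and viability was taken as % of negative-control absorbance.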

[2] = molecular target: T1, Amine oxidase [flavin-containing] A (Homo sapiens, UniProt P21397); assay: (§2) Inhibition of human recombinant MAO-A expressed in baculovirus infected BTI-TN5B1-4 cells using p-tyramine as substrate assessed as reduction in H2O2 production at 100 uM preincubated for 15 mins followed by substrate addition measured after 15 mins by Amplex red dye based fluorescence assay; conditions: 0.25 h
T1 sequence (P21397 whole entry): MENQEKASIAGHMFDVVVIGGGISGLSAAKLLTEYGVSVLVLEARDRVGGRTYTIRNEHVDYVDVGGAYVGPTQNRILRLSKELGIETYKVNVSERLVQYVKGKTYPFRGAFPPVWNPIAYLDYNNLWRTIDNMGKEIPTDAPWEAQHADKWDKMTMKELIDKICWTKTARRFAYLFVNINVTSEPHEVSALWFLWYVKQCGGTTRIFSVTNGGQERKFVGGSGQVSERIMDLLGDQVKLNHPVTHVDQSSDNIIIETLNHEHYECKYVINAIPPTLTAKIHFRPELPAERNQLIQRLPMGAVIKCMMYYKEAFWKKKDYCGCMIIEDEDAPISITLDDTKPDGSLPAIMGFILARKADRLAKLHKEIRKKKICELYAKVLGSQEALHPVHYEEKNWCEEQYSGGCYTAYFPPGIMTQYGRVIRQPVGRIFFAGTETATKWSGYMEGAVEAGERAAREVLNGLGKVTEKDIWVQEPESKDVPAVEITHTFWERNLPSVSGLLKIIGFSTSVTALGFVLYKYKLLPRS
Outline: (§3)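 Microsomal hMAO-A (1.1 µg protein) or hMAO-B (7.5 µg protein) from baculovirus-infected insect cells was used, with each amount adjusted to an oxidation rate of 165±2 pmol p-tyramine/min. Enzyme and test drug in 0.5M sodium phosphate pH 7.4 were pre-incubated 15 min at 37 °C. The reaction was started with final 200 µM Amplex Red, 1 U/mL HRP and 1 mM p-tyramine. Resorufin fluorescence (ex 545/em 590 nm) was followed for 15 min at 37 °C, background without enzyme was subtracted, and controls received vehicle.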

[3] = molecular target: T2, Amine oxidase [flavin-containing] B (Homo sapiens, UniProt P27338); assay: Inhibition of human recombinant MAO-B expressed in baculovirus infected BTI-TN5B1-4 cells using p-tyramine as substrate assessed as reduction in H2O2 production preincubated for 15 mins followed by substrate addition measured after 15 mins by Amplex red dye based fluorescence assay; format: cell-based
T2 sequence (P27338 whole entry): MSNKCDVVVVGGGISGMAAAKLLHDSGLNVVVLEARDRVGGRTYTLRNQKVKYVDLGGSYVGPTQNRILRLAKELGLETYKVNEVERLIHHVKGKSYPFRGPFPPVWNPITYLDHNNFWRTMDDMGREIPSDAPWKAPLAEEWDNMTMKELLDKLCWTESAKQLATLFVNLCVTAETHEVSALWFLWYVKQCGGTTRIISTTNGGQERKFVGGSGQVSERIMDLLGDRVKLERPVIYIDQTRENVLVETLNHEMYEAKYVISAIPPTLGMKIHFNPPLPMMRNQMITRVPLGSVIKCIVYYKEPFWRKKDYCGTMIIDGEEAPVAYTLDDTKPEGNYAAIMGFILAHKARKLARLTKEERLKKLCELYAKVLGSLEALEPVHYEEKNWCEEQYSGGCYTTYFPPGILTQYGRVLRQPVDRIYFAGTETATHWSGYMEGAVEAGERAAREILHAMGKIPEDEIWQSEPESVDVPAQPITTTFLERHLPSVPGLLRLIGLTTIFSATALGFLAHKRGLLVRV

[4] = species on record: Homo sapiens; assay: Selectivity index, ratio of IC50 for human recombinant MAO-A expressed in baculovirus infected BTI-TN5B1-4 cells to IC50 for human recombinant MAO-B expressed in baculovirus infected BTI-TN5B1-4 cells
Outline: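 IC50 values for hMAO-A and hMAO-B were obtained in the same p-tyramine/Amplex Red assay (15 min pre-incubation, 37 °C, 15 min fluorescence read). Each IC50 came from linear least-squares regression of % inhibition versus log molar concentration, using 4–6 concentrations giving 20–80% inhibition. Selectivity was taken as IC50(MAO-A)/IC50(MAO-B).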

[5] = molecular target: T2, Amine oxidase [flavin-containing] B; assay: as §2, with “MAO-B” for “MAO-A”, “assay relative to control” for “assay”; conditions: 0.25 h
[6] = system: SH-SY5Y; assay: Cytotoxicity against human SH-SY5Y cells at 20 uM after 24 hrs by MTT assay; format: cell-based; outline: as §1
[7] = molecular target: T2, Amine oxidase [flavin-containing] B; assay: Inhibition of human recombinant MAO-B expressed in baculovirus infected BTI-TN5B1-4 cells using p-tyramine as substrate assessed as reduction in H2O2 production at 100 uM preincubated for 15 mins followed by substrate addition measured after 15 mins by Amplex red dye based fluorescence assay; conditions: 0.25 h; outline: as §3

Row | Compound | Activity [1] | inhibition (INH) [2] | IC50 [3] | Ratio IC50 [4] | inhibition at 100 µM [5] | Activity [6] | inhibition (INH) [7]
1 | COc1ccc2cc(-c3ccc(Cl)nn3)c(=O)oc2c1 | Non-Toxic | Not Active | 19.2 µM | > 5.2 | – | – | –
2 | COc1ccc2oc(=O)c(-c3ccc(Br)nn3)cc2c1 | Non-Toxic | Not Active | 0.56 µM | > 179 | – | – | –
3 | COc1ccc(-c2cc3ccc(C)cc3oc2=O)nn1 | Non-Toxic | Not Active | 13.5 µM | > 7.4 | – | – | –
4 | Cc1cccc2cc(-c3ccc(Br)nn3)c(=O)oc12 | Non-Toxic | Not Active | 2.64 µM | > 37.9 | – | – | –
5 | COc1ccc2oc(=O)c(-c3ccc(Cl)nn3)cc2c1 | Non-Toxic | Not Active | 8.8 µM | > 11.4 | – | – | –
6 | COc1ccc2cc(-c3ccc(Br)nn3)c(=O)oc2c1 | Non-Toxic | Not Active | 3.05 µM | > 32.8 | – | – | –
7 | COc1ccc(-c2cc3cc(C)ccc3oc2=O)nn1 | Non-Toxic | Not Active | 17.6 µM | > 5.7 | – | – | –
8 | Cc1ccc2cc(-c3ccc(Br)nn3)c(=O)oc2c1 | Non-Toxic | Not Active | 0.75 µM | > 133 | – | – | –
9 | COc1ccc(-c2cc3cccc(C)c3oc2=O)nn1 | Non-Toxic | Not Active | 5.35 µM | > 18.7 | – | – | –
10 | Cc1ccc2oc(=O)c(-c3ccc(Cl)nn3)cc2c1 | Non-Toxic | Not Active | 13.5 µM | > 7.4 | – | – | –
11 | COc1ccc2oc(=O)c(-c3ccc(OC)nn3)cc2c1 | Non-Toxic | Not Active | 11.1 µM | > 9 | – | – | –
12 | COc1ccc2cc(-c3ccc(OC)nn3)c(=O)oc2c1 | Non-Toxic | Not Active | – | – | 45 to 50% | – | –
13 | Cc1cccc2cc(-c3ccc(Cl)nn3)c(=O)oc12 | Non-Toxic | Not Active | 22.7 µM | > 4.4 | – | – | –
14 | COc1cccc2cc(-c3ccc(Cl)nn3)c(=O)oc12 | Non-Toxic | Not Active | 30.1 µM | > 3.3 | – | – | –
15 | COc1cccc2cc(-c3ccc(Br)nn3)c(=O)oc12 | Non-Toxic | Not Active | 12.8 µM | > 7.8 | – | – | –
16 | Cc1ccc2oc(=O)c(-c3ccc(Br)nn3)cc2c1 | Non-Toxic | Not Active | 2.16 µM | > 46.3 | – | – | –
17 | COc1ccc(-c2cc3cccc(OC)c3oc2=O)nn1 | Non-Toxic | Not Active | – | – | – | Toxic | Not Active
18 | Cc1ccc2cc(-c3ccc(Cl)nn3)c(=O)oc2c1 | Non-Toxic | Not Active | 2.51 µM | > 39.8 | – | – | –
